# Diaphorase inh – diaphorase inhibition or chemical oxidation counter-screen; diaphorase resazurin-to-resorufin fluorescence, NADH, 16 min; bacterial (C. kluyveri) enzyme, not human; AID 1217; hit rate 0.69% among 190,000; inhibition, % at 20 µM;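 active means primary screen inhibition at 20 µM above a set limit, cut at about 50% in these data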;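 further: plate controls were DMSO with full reaction for no effect and wells lacking NADH for full effect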
#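 Detection: fluorescence of resorufin formed from resazurin, Ex 544/Em 590 nm; test system: Clostridium kluyveri diaphorase enzyme; amount: 0.14 U/mL diaphorase, enzyme working solution; times: 16-min room-temperature incubation before reading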
# TbHK1 inh – blocks Trypanosoma brucei hexokinase 1 activity. recombinant TbHK1, G6PDH-coupled NADH A340. inhibition, % at 10 µM. hit rate 0.11% among 220,000. AID 1430;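 active means inhibition of 50% or more in the single-dose primary screen; inactive means inhibition below 50%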
# Diaph act CS – counter-screen for diaphorase-based assays: diaphorase activators and chemical reducers | activation factor at 20 µM | AID 1229 | hit rate 0.005% among 190,000 | Diaphorase/resazurin coupled assay, resorufin fluorescence, 16 min; stronger effect = higher value; 1 = vehicle wells, 0 = NADH-free wells;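 active means diaphorase activity raised at least twofold by the compound at 20 µM; inactive means activation factor below 2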
#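 Material: bacterial diaphorase enzyme (C. kluyveri); amount: enzyme 0.07 U/mL final; reagent: NADH substrate 0.114 mM plus resazurin dye 0.1 mM, final; doses: single compound dose of 20 µM, 1% DMSO final; timing: 16 min enzyme reaction, ambient temperature; measured by: fluorescence of resorufin, 544 nm excitation, 590 nm emission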
# PMI activator – phosphomannose isomerase (human) activation. P34949. purified human PMI, coupled resazurin fluorescence, 20 min; stronger effect = higher value; 1 = vehicle control, 0 substrate-free wells. activation factor at 20 µM. hit rate 0.005% among 190,000;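 active means activation factor of 2 or more at 20 µM, relative to plate controls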
# Target sequence (P34949 whole entry, looked up): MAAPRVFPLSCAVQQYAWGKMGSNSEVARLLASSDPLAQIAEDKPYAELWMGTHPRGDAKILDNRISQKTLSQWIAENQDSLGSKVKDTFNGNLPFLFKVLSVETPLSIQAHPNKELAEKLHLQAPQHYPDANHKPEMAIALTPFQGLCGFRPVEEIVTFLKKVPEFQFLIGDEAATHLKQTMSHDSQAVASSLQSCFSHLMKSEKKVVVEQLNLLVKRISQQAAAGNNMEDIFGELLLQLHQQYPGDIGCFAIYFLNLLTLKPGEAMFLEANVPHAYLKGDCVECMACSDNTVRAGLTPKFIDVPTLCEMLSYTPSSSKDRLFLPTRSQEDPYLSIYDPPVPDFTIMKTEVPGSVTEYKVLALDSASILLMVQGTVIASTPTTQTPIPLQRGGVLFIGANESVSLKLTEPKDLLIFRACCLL
# G6PDH counter – inhibits Leuconostoc G6PDH, flagging false hits in G6PDH-based assays | AID 1020 | hit rate 0.12% among 200,000 | inhibition, % at 5 µM | Purified L. mesenteroides G6PDH, diaphorase/resazurin coupled fluorescence, 45 min; in the data active means inhibition above about 50%
# PMI act hi M6P – PMI (human) activation, high substrate; P34949; coupled PMI enzyme assay, resazurin fluorescence, 20 min; stronger effect = higher value; 1 = untreated enzyme, 0 = substrate-free blank; activation factor at 20 µM; hit rate 0.34% among 190,000; AID 1216;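 active means activation factor of 2 or more at 20 µM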
#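 Test system: human phosphomannose isomerase with PGI, G6PDH, diaphorase coupling enzymes / Doses: 20 µM compound, 1% DMSO / Times: enzyme reaction with compound 20 min at room temperature / Measured by: Diaphorase-driven resazurin-to-resorufin fluorescence, excitation 544, emission 590 nm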
# * hit, by the source's call; x = no result given. Rows were chosen to be rich in hits. Some 1.1% of all compounds tested hit in one or more screens of this group.
SMILES,Diaphorase inh,TbHK1 inh,Diaph act CS,PMI activator,G6PDH counter,PMI act hi M6P
Cc1ccccc1Oc1nc(-c2ccccn2)nc2ccccc12,x,-7.1,x,x,x,x
Cc1ccccc1-c1cc2c(nn1)-c1ccccc1C2=O,64.9*,-13.2,0.4,2*,53.1*,2.5*
CC1=C(C)/C(=N\OS(=O)(=O)c2ccccc2)C=CC1=O,100.2*,-1.8,0,0.2,33.8,0.5
O=[N+]([O-])c1c(NCCO)cc(N2CCC3(CC2)OCCO3)c2nonc12,55.4*,-13.5,0.4,0.4,23.3,0.3
Cc1ccc(S(=O)(=O)N2CCOCC2)cc1NC(=O)CSc1nnc2cc(C)c3ccccc3n12,53.7*,-18.2,0.5,0.9,10.2,0.9
S=C(Nc1ccc2nc(-c3ccccn3)c(-c3ccccn3)nc2c1)N1CCOCC1,51.4*,9.5,0.5,1.1,52.9*,1.1
NNC(=O)c1ccc2ccccc2n1,-6.3,0.2,1.1,1.2,2.5,1
S=C(Nc1ccc2nsnc2c1)N1CCCCCC1,x,-14.2,x,x,59.6*,x
CCOC(=O)C1(C)NC(c2cccs2)C2C(=O)N(c3ccc(OC)cc3)C(=O)C21 (configuration not stated),16.7,3.6,0.8,0.9,4.7,0.9
CCSC1=N/C(=C\c2ccc(-c3ccccc3[N+](=O)[O-])o2)C(=O)S1,62.7*,1.1,0.4,0.9,45.7,0.8
CC(OC(=O)CCc1nc2ccccc2[nH]c1=O)c1ccccc1 (configuration not stated),5.9,-6.6,0.9,1,-2.2,1
COc1ccc(C(=O)Nc2cnn(Cc3c(F)cccc3Cl)c2)cc1OC,x,-13.2,x,x,x,x
CNc1ccc(Br)cc(C(=O)/C=C/c2ccc(Cl)cc2Cl)c1=O,84.8*,-7.1,0.2,0.8,34.3,0.8
CCOC(=O)c1c(C)oc2c1c(C=NCCC(=O)O)c(O)c1ccccc12,71.0*,-14.9,0.3,0.2,51.9*,0.2
CCOc1ccc(NC(=O)C2CCC(CNc3c(N4CCC(C)CC4)c(=O)c3=O)CC2)cc1 (configuration not stated),x,-7.8,x,x,x,x
Cc1ccc2c(Cl)cc(Cl)c(OCC(=O)NC(=O)NCc3ccco3)c2n1,23.7,-5.2,0.8,1,5.8,1
C/C(=N\Nc1ccc(F)cc1F)c1ccc(Br)s1,10.9,1.5,0.9,1.7,-6.0,2.6*
COCCCNC(=O)c1cc(C)nn1-c1ccccc1,x,-8.4,x,x,x,x
Cc1nc2c(C(=O)NCCC3=CCCCC3)c[nH]n2c(=O)c1Cl,54.5*,14.1,0.5,0.8,-2.9,0.9
O=C(N/N=C/c1ccccn1)c1cc(-c2cccc3ccccc23)n[nH]1,29.7,-3.4,0.7,1,-68.4,1
O=C(NCCOc1ccccc1)C(=O)c1c[nH]c2ccccc12,x,-15.2,x,x,x,x
O=C(O)c1cccc(Cn2c(Cl)c(/C=N/NC(=O)c3ccc(O)cc3)sc2=O)c1,x,-53.9,x,x,x,x
COc1cc(S(=O)(=O)Nc2ccc(C)cc2)ccc1N=Cc1c(C)c(C#N)c(=O)n(C)c1O,-0.7,-5.9,1,1.2,-0.6,0.6
COc1cc(CNc2ccc(N3CCOCC3)cc2)cc(Br)c1OC,10.6,-6.4,0.9,1,0.4,0.9
Cc1cc(C(=O)NC(C)Cc2ccccc2)cc(C)c1[N+](=O)[O-] (configuration not stated),68.9*,6.6,0.3,1,3.4,1
CN(C)c1ccc(C(=S)N2CCCCC2)cc1Br,10.6,-13.5,0.9,0.9,8.8,0.9
CS(=O)(=O)C1=NSC2=NC(=O)/C(=C\c3cccn3-c3ccc(Cl)cc3)C(=N)N21,51.0*,13.7,0.5,1.1,-1.1,1.1
COc1ccccc1S(=O)(=O)Nc1ccc2cn[nH]c2c1,8.9,0.8,0.9,1,4.6,0.9
O=C1NN(c2ccc(Cl)cc2)C(=O)/C1=C\c1ccc(-c2cccc(C(=O)O)c2)o1,52.9*,17.1,0.5,1.2,5.7,1.1

# From PubChem BioAssay
